Experimental data from ChEMBL document CHEMBL1821637, “Selective cytotoxicity of oxysterols through structural modulation on rings A and B. Synthesis, in vitro evaluation, and SAR” (J Med Chem, 2011).

Assays:
HT-29 [1] = test: Cytotoxicity against human HT-29 cells assessed as cell viability after 48 hrs by alamar blue assay; assay type: functional, cell-based; conditions: HT-29, 48 h
In short: (§1)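 Alamar Blue viability assay on the human cell line named (origins given: HT-29 colorectal adenocarcinoma, HepG2 hepatocellular carcinoma, LAMA-84 myeloid leukemia, A549 lung adenocarcinoma, PC3 prostate metastasis, MCF-7 breast adenocarcinoma, ARPE-19 retinal pigment epithelium, BJ skin fibroblast). Exposure was 48 h. Sterol stocks were made in DMSO. IC50 is the concentration inhibiting 50% of cellular growth, given as the mean of at least three separate experiments.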

[2] = Cytotoxicity against human ARPE19 cells assessed as cell viability after 48 hrs by alamar blue assay; assay type: cell-based, ARPE-19; conditions: Homo sapiens, ARPE-19, 48 h; in short: as §1
HT-29 [3] = test: Cytotoxicity against human HT-29 cells assessed as inhibition of cell growth after 96 hrs by alamar blue assay; assay type: functional, cell-based; conditions: HT-29, 96 h
In short: (§2)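 HT-29 and ARPE-19 cells exposed for 96 h. ARPE-19 seeded at 5 10^3 cells/well for this period. Sterol stocks in DMSO. Viability by Alamar Blue. IC50 is the concentration inhibiting 50% of cellular growth, mean of at least three separate experiments.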

[4] = Cytotoxicity against human ARPE19 cells assessed as inhibition of cell growth after 96 hrs by alamar blue assay; assay type: cell-based; conditions: ARPE-19, 96 h; in short: as §2
HT-29 [5] = test: Selectivity index, ratio of IC50 for human ARPE19 cells to IC50 for human HT-29 cells; assay type: functional

| SMILES | IC50 (HT-29 [1]) [µM] | IC50 [2] [µM] | IC50 (HT-29 [3]) [µM] | IC50 [4] [µM] | Ratio IC50 (HT-29 [5]) |
| --- | --- | --- | --- | --- | --- |
| CC(=O)O[C@H]1CC[C@]2(C)[C@H]3CC[C@]4(C)[C@@H]([C@H](C)CCCC(C)C)CC[C@H]4[C@@H]3C[C@@H](OC(C)=O)[C@@]2(O)C1 | 43.1 | 64.1 | 25.3 | 35.4 | 1.49 |
| CC(=O)O[C@H]1CC[C@]2(C)[C@H]3CC[C@]4(C)[C@@H]([C@H](C)CCCC(C)C)CC[C@H]4[C@@H]3[C@@H](OC(C)=O)[C@@H](O)[C@@]2(O)C1 | 20.1 | 29 | 16.6 | 19.5 | 1.44 |
| CC(=O)O[C@H]1CC[C@@]2(C)C(=C[C@H](O)[C@H]3[C@@H]4CC[C@H]([C@H](C)CCCC(C)C)[C@@]4(C)CC[C@@H]32)C1 | – | 46.5 | 12.4 | 23.6 | 1.58 |
| CC(=O)O[C@H]1CC[C@]2(C)[C@H]3CC[C@]4(C)[C@@H]([C@H](C)CCCC(C)C)CC[C@H]4[C@@H]3CC[C@@]2(O)[C@H]1O | 18.6 | 32.5 | 17.7 | 21.8 | 1.75 |
| CC(=O)O[C@H]1[C@@H](O)CC[C@]2(C)[C@H]3CC[C@]4(C)[C@@H]([C@H](C)CCCC(C)C)CC[C@H]4[C@@H]3CC[C@@]12O | 15.2 | 37.4 | 18.7 | 22.3 | 2.46 |
| CC(=O)O[C@H]1CC[C@]2(C)[C@H]3CC[C@]4(C)[C@@H]([C@H](C)CCCC(C)C)CC[C@H]4[C@@H]3[C@@H](O)[C@@H](O)[C@@]2(O)C1 | 18.8 | 30.5 | 14.7 | 23.8 | 1.62 |
